# Assay outcomes: PubChem BioAssay, The Scripps Research Institute Molecular Screening Center
# Rows were chosen to be rich in hits. Some 2.4% of all compounds tested hit in one or more screens of this group.
# NPY Y2 blocker – NPY-Y2 (human) receptor antagonism | NPY-Y2 expressing cells, antagonist mode | inhibition, % at 2.7 µM | 0.99% of 140,000 active; in the data active = inhibition above about 17%;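 also: 0% = vehicle with agonist challenge and 100% = reference antagonist with challenge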
# NPY2 pot ag – human NPY-Y2 potentiation or agonism, primary screen. activation, % at 3.6 µM. 0.45% of 220,000 active. P49146. AID 1359. cells expressing NPY-Y2, potentiator/agonist read-out; in the data active = activation above about 27%;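 also: cells stimulated with NPY near EC25 plus isoproterenol at EC100; 0% = vehicle plus submaximal agonist and 100% = vehicle plus saturating agonist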
# S1P4 antagonist – blocks the human S1P4 receptor | 0.26% of 220,000 active | S1P4-expressing cells, antagonist mode, reporter read-out | inhibition, % at 4.98 µM | AID 1510 | O95977; in the data active = inhibition above about 29%;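 also: 0% = wells stimulated with agonist and 100% = vehicle wells without agonist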
# Target sequence (O95977 whole entry, looked up): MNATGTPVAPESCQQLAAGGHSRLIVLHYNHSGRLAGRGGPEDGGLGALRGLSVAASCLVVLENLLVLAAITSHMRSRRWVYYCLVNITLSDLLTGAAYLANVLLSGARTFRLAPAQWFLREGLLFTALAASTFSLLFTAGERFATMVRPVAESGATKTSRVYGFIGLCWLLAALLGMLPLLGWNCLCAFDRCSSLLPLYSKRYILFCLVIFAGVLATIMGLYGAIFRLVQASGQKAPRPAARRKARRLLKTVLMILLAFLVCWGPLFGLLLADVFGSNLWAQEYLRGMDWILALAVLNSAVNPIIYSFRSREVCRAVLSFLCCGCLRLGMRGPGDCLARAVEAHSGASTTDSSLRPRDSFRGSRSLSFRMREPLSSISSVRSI
# S1P4 agonist – agonists of human S1P4 receptor; AID 1509; O95977; activation, % at 4.98 µM; 0.35% of 220,000 active; S1P4-expressing cell line, agonist reporter assay; in the data active = activation above about 11%;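 also: 0% = DMSO vehicle and 100% = reference agonist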
# NPY-Y1 PAM-ag – human NPY-Y1 potentiation or agonism, primary screen; P25929; NPY-Y1 expressing cells, potentiator/agonist activation; activation, % at 3.6 µM; 0.37% of 220,000 active; in the data active = activation above about 33%, passing the limit was not always enough;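 also: cells stimulated with NPY at EC10 then isoproterenol at EC100; 0% = low agonist plus stimulus and 100% = saturating agonist plus stimulus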
# NPY-Y1 antag – antagonists of human neuropeptide Y receptor Y1; P25929; HEK293-CNG Y1 cells, membrane potential fluorescence; NPY at EC95, then isoproterenol; inhibition, % at 3.6 µM; 1% of 200,000 active; AID 1040;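 active = inhibition above the campaign mean inhibition of all tested compounds plus 3 SD, cut at about 20% in these data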;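 also: 0% = DMSO wells given NPY plus isoproterenol and 100% = isoproterenol alone without NPY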
#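 Test system – HEK293 Y1/CNG channel cell line · Also added – NPY agonist 25 nM, then isoproterenol 1 µM plus Ro 20-1724 25 µM · Compound dosing – one concentration, 3.6 µM, in 0.4% DMSO · Schedule – compound incubation 1 h at room temperature, readout 45 min post-stimulation · Technique – fluorescence, membrane potential probe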
# Numbers without * were called inactive; x = no result given.
SMILES,NPY Y2 blocker,NPY2 pot ag,S1P4 antagonist,S1P4 agonist,NPY-Y1 PAM-ag,NPY-Y1 antag
Fc1ccc(-c2nnn(Cc3nc4ccccc4s3)n2)cc1,11,-21,-2,0,-43,7
CC(Nc1nc(N2CCCCC2)nc2ccccc12)c1ccccc1 (configuration not stated),45*,-16,19,-4,-26,46*
COc1ccc(C(C(=O)NC2CCCC2)N(Cc2ccccc2)C(=O)c2nsc(Cl)c2Cl)cc1 (configuration not stated),28*,-45,-26,0,-46,36*
COC(=O)c1c(NC(=O)CN2CCC(C(N)=O)CC2)c2c(C)cccc2n1C,-2,4,2,1,10,8
COC(=O)C1=CN(C2CC2)C=C(C(=O)OC)C1c1ccc(C(F)(F)F)cc1,x,-1,-4,2,-5,21*
CC(=O)c1sc(N/N=C2\CC3CC2C(C)C3(C)C)nc1C (configuration not stated),x,-1,-25,1,8,6
COc1cc(C(=O)NC2=C(C#N)CCC2)cc(OC)c1OC,x,1,-15,1,5,-1
CCCCn1c(NCc2ccc3c(c2)OCO3)nc2ccccc21,15,-1,6,0,-19,20*
OC(COc1ccc2ccccc2c1)CN1CCN(c2ccc(F)cc2)CC1 (configuration not stated),8,-7,2,2,-12,8
Cc1cc(C(=O)CN2CCCCC2)c(C)n1-c1ccc(F)cc1,5,2,-16,0,-29,3
Cc1ccc(OCCN2CCN(c3ncnc4sc(C)c(C)c34)CC2)cc1,13,5,-17,-4,-68,9
Oc1cccc(NC(=S)Nc2cccnc2)c1,1,60*,0,1,62*,6
NC(=O)N=Nc1c2[nH]c3ccccc3nc-2c2ccccc12,x,26,-82,0,18,x
CCOC(=O)C1=C(O)/C(=C\c2ccc(CNC(=O)C(=O)Nc3ccccc3)o2)N=C1C,1,-16,3,2,11,14
Nc1nc(-c2ccccc2)c(N=Nc2cccc3ccccc23)s1,-13,97*,13,1,111*,-29
O=C(NN=C1CCCC1)c1ccccc1OCCOc1ccccc1,x,-24,-13,0,-19,2
Cc1nn(-c2ccc(F)cc2)c2sc(C(=O)O)cc12,19*,-26,-5,1,-36,23*
c1ccc(-c2ccccc2OCCCN2CCCCC2)cc1,18*,-6,0,0,13,28*
CC(=O)c1cc(CC(=O)N2CCc3c([nH]c4ccccc34)C2c2ccccn2)cs1 (configuration not stated),x,2,9,1,5,22*
CCCc1ccc(C(=O)NNc2ccc(F)cc2)cc1,x,46*,-2,1,51*,x
Cc1cc(Cl)ccc1NC(=O)CSc1nnc(Cc2cccs2)n1Cc1ccco1,21*,-16,7,1,-17,23*
Cc1ccc(CNC(=O)CCC2CCCN(Cc3cc4ccccc4o3)C2)o1 (configuration not stated),x,-16,-116,-1,3,x
CCCn1c(=O)c2ccccc2n2c(SCCOc3ccccc3F)nnc12,17*,-15,-5,-1,-30,26*
CCC(=O)N(Cc1c(C)nn(-c2ccccc2)c1Cl)c1ccc(Cl)cc1,19*,-11,-7,2,-14,29*
COc1cccc(NC(=O)CSc2nc3ccsc3c(=O)n2-c2ccc(C(=O)O)cc2)c1,x,1,-20,0,-2,-3
SMILES,NPY Y2 blocker,NPY2 pot ag,S1P4 antagonist,S1P4 agonist,NPY-Y1 PAM-ag,NPY-Y1 antag
CC(=O)Nc1cccc(C(=O)/C=C/c2ccc(/C=C/C(=O)c3cccc(NC(C)=O)c3)cc2)c1,0,1,-5,-1,-43,-3
O=C(CNC(=O)C12CC3CC(CC(C3)C1)C2)N/N=C\c1ccccn1,x,5,-4,1,13,4
CCOc1ccccc1NC(=O)C(OC(=O)C1CC1)c1ccccc1 (configuration not stated),x,-24,11,2,-8,x
Cc1nc2sccn2c(=O)c1CCN1CCC(=C(c2ccc(F)cc2)c2ccc(F)cc2)CC1,39*,-21,-1,0,-58,29*
COc1ccc(CNc2nc3ccccc3n2CCN2CCCCC2)cc1,x,11,-7,0,-9,9
COc1ccc(C2(CNC(=O)c3ccc(OCC(C)C)cc3)CCOCC2)cc1,4,-5,-5,-2,-1,8
CCC(NC(C)C)C(O)c1ccc(O)c2[nH]c(=O)ccc12 (configuration not stated),3,69*,-12,2,76*,-4
COc1ccccc1NS(=O)(=O)c1cc([N+](=O)[O-])ccc1N/N=C/c1c[nH]c2ccccc12,-5,34*,-17,-1,39*,-4
N#CC(C#N)=C1C=CC=CN1/C(=C\c1ccco1)C(=O)c1ccc(-c2ccccc2)cc1,7,-11,69*,-3,-48,2
CC(C)Cn1cc(C(=O)N2CCN(c3ccccn3)CC2)c2c3ccccc3n(C)c2c1=O,1,10,-25,2,-17,6
CCOC(=O)C1CCCN(C(=O)c2cnn3c(C(F)F)cc(-c4ccc(C)cc4)nc23)C1 (configuration not stated),26*,-1,-7,1,-33,30*
C/C(Cn1nnc([N+](=O)[O-])n1)=N\NC(=O)c1ccccc1O,x,-19,7,-1,-43,x
c1csc(-c2nc3c4ccccc4c4ccccc4c3[nH]2)c1,-3,11,-5,0,18,-2
CC(O)Cc1cn([C@@H](CCCCNC(=O)OC(C)(C)C)C(=O)N2CCN(C(=O)OC(C)(C)C)CC2)nn1 (some centres not stated),x,9,0,1,2,-4
N=c1n(CCN2CCOCC2)c2ccccc2n1CC(=O)c1ccc(Cl)c(Cl)c1,7,-5,-7,3,-5,16
CCN(CC)S(=O)(=O)c1cccc(-c2nnc(SCCOc3ccc(Cl)cc3)o2)c1,29*,-2,0,1,-57,32*
O=C(NCc1ccc2c(c1)OCO2)c1cc([N+](=O)[O-])ccc1N1CCCCC1,23*,-1,0,3,-21,25*
Cc1nc2cc(-c3ccccc3)nn2c(C)c1CCC(=O)NC(C)c1ccc2c(c1)OCCO2 (configuration not stated),1,-1,6,1,-20,3
O=C(Cc1cccs1)Nc1cccc(C(=O)Nc2ccc(C(=O)O)cc2)c1,x,-11,-30,1,10,-1
COc1cccc(NCc2cc3c(C(C)(C)C)nn(-c4ccccc4)c3[nH]c2=O)c1,-1,11,-9,1,4,-5
